Results taken from ChEMBL document CHEMBL1141763, “Limnophilaspiroketone, a highly oxygenated phenolic derivative from Limnophila geoffrayi” (J Nat Prod, 2005).

These compounds were tested against NAD(P)H dehydrogenase [quinone] 1 (Homo sapiens) (UniProt P15559) (assay: Induction of quinone reductase).
Sequence of NAD(P)H dehydrogenase [quinone] 1 (Homo sapiens) (P15559 whole entry): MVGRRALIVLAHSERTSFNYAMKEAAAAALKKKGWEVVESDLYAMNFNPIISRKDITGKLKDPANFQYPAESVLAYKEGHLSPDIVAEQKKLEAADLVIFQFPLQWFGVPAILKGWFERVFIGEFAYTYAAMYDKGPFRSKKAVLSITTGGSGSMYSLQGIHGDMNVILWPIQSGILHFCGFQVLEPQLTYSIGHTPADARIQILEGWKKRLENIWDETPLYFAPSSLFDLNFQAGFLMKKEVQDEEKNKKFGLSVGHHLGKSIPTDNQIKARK
Outline: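 Quinone reductase induction measured in cultured mouse Hepa 1c1c7 hepatoma cells, following a previously described method. Activity is reported as CD, the concentration that doubles QR induction, in µg/mL.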
For `C=C(C)[C@@H]1CC[C@]2(C(=O)O)CC[C@]3(C)[C@H](CC[C@@H]4[C@@]5(C)CC[C@H](O)C(C)(C)[C@@H]5CC[C@]43C)[C@@H]12`, the CD was > 20 µg/mL.
For `C[C@@H]1CC[C@]2(C(=O)O)CC[C@]3(C)C(=CC[C@@H]4[C@@]5(C)CC[C@H](O)[C@](C)(CO)[C@@H]5CC[C@]43C)[C@@H]2[C@]1(C)O`, the CD was > 20 µg/mL.
With `CC1(C)CC[C@]2(C(=O)O)CC[C@]3(C)C(=CC[C@@H]4[C@@]5(C)CC[C@H](O)[C@@](C)(CO)[C@@H]5CC[C@]43C)[C@@H]2C1` the CD was > 20 µg/mL.
`CC(C)=CCC/C(C)=C\CC/C(C)=C\Cc1cc(C(=O)O)ccc1O` was tested, and the CD was > 20 µg/mL.
With `COC(=O)[C@@]1(O)C(OC)=C(OC)C(=O)[C@]12OC(c1ccc(O)cc1)=CC2=O` the CD was > 20 µg/mL.
`CC1(C)CC[C@]2(C(=O)O)CC[C@]3(C)C(=CC[C@@H]4[C@@]5(C)CC[C@H](O)C(C)(C)[C@@H]5[C@H](O)C[C@]43C)[C@@H]2C1` was tested, and the CD was > 20 µg/mL.
In the case of `COc1ccc(-c2cc(=O)c3c(O)c(OC)c(O)c(OC)c3o2)cc1`, the CD is reported as > 20 µg/mL.
With `COc1ccc(-c2cc(=O)c3c(O)c(OC)c(OC)c(OC)c3o2)cc1` the CD was > 20 µg/mL.
`COc1c(OC)c(O)c2c(=O)cc(-c3ccc(O)cc3)oc2c1O` was tested, and the CD was > 20 µg/mL.
